Test results as given in paper PMC9257745 (Molecular Pharmaceutics, 2022).
Bridge positions count the residues as written; N and C are the ends.

Tests used:
[1] = biological target: fatty acid-free HSA (Homo sapiens, UniProt P02768); assay: SPR binding to immobilized HSA; settings: fatty acid-free HSA immobilized on CM5 sensor chip
[2] = biological target: human SA (HSA) (Homo sapiens, UniProt P02768); assay: FACS binding specificity of peptide-displayed yeast cells, human albumin; settings: biotinylated SA, streptavidin-APC, flow cytometer
Procedure, shortened: (§1)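 Yeast grown in SDCAA at 30 °C for 16 h, then in SG/RCAA at 20 °C for 24 h to display the peptide. Cells labelled 1 h with mouse anti-FLAG and biotinylated albumin, washed in PBST, then stained 1 h with Alexa-488 goat anti-mouse IgG (display) and streptavidin-APC (albumin binding). Fluorescence read by flow cytometry.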

[3] = biological target: mouse SA (MSA) (Mus musculus, UniProt P07724); assay: FACS binding specificity of peptide-displayed yeast cells, mouse albumin; settings: biotinylated SA, streptavidin-APC, flow cytometer
Chain of mouse SA (MSA) (P07724 25-608): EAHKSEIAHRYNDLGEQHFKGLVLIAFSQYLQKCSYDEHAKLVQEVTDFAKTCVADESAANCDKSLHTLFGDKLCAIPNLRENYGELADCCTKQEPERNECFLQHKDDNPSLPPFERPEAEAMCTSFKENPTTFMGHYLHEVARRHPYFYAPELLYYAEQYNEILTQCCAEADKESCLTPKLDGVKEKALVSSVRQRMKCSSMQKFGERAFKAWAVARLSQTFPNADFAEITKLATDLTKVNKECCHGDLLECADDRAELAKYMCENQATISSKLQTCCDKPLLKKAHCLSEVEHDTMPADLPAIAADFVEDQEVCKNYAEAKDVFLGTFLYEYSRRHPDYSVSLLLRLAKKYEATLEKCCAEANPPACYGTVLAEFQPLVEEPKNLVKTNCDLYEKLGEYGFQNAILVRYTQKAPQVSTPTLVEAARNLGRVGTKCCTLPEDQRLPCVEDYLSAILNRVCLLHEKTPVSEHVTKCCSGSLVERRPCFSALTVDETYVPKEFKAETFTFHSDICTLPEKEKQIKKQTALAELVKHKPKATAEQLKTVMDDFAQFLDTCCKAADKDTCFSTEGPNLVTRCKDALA
Procedure, shortened: as §1

[4] = biological target: albumin of cynomolgus monkey (Macaca fascicularis, UniProt A2V9Z4); assay type: binding; settings: yeast-displayed peptide, biotinylated SA, streptavidin-APC, flow cytometer
Chain of albumin of cynomolgus monkey (A2V9Z4 25-608): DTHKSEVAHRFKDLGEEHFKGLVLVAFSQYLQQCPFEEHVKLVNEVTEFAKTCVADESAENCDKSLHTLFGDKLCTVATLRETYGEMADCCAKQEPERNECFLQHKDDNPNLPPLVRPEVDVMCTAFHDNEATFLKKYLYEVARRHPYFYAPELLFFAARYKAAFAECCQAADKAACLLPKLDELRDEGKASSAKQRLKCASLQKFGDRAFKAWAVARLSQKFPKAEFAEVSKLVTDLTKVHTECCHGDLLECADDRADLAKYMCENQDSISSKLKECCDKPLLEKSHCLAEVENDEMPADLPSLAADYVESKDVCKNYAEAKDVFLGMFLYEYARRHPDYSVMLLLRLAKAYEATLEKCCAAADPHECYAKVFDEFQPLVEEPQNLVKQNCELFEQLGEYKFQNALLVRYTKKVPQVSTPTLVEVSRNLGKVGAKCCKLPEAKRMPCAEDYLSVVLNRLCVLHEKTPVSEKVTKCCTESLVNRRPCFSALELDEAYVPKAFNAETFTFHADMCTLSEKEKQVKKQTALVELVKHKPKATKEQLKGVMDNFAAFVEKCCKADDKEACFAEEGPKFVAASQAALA
Procedure, shortened: as §1

[5] = biological target: albumin of rat (Rattus norvegicus, UniProt P02770); assay: FACS binding specificity of peptide-displayed yeast cells, rat albumin; settings: biotinylated SA, streptavidin-APC, flow cytometer
Chain of albumin of rat (P02770 25-608): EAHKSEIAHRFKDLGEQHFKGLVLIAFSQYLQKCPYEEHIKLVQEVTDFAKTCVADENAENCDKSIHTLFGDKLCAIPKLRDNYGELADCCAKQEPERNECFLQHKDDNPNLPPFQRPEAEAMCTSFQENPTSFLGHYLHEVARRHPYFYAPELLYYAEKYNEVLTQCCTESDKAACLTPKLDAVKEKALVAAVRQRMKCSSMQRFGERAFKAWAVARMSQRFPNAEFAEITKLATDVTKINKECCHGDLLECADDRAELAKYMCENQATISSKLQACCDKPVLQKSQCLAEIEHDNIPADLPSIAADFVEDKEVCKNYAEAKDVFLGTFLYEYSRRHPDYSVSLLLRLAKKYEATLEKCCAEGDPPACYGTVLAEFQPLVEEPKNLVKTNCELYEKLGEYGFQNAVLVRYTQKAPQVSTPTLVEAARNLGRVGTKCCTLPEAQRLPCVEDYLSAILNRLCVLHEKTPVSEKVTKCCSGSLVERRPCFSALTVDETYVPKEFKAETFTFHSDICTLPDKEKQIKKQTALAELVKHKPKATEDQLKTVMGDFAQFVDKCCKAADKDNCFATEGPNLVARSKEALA
Procedure, shortened: as §1

[6] = tested on: trypsin; assay: Tryptic digestion assay; assay type: in vitro ADME; settings: pH 8
Procedure, shortened: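 Peptide at 150 μM incubated with trypsin (substrate:enzyme 5000:1) at 37 °C in 100 mM Tris–HCl, pH 8.0. Aliquots taken at intervals and quenched with 1 M HCl. Remaining peptide measured by RP-HPLC and plotted as natural log against time, n = 3.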

[7] = tested on: healthy ddy mice; assay: Hypoglycemic effect, blood glucose after subcutaneous administration to mice; assay type: in vivo, mouse; settings: 38 μg/kg insulin, 16 h-fasted healthy male ddy mice, mean ± S.E of 4–7 experiments

Ac-CAAELAALEAELAALEGVNFGVVLFRGELAALKAKLAALKAYC-NH2 (disulfide 1-43; N-terminus assumed) [AY-VE]
Kd [1]: 65 ± 39 nM | Binding of yeast clone to albumin of human (FACS) [2]: affinity | Binding of yeast clone to albumin of mouse (FACS) [3]: affinity | Binding of yeast clone to albumin of cynomolgus monkey (FACS) [4]: no affinity | Binding of yeast clone to albumin of rat (FACS) [5]: no affinity | half-life at 150 μM [6]: 190 ± 10 min

insulin: Recombinant human insulin
Time of peak of hypoglycemic effect after administration [7]: 1 h

Ac-GVNFGVVLFRGELAALKAKLAALKAY-NH2 (N-terminus assumed) [AY-VE-dN]
half-life at 150 μM [6]: 6.3 ± 0.4 min

Ac-ELAALEAELAALEGVNFGVVLFRGELAALKAKLAALKAY-NH2 (N-terminus assumed) [AY-VE-dS]
half-life at 150 μM [6]: 56 ± 1 min
